Screening results: PubChem BioAssay, Broad Institute
A selection: hits, their analogues and other compounds. The true share with any hit is near 3.8%.
SIRT5 inh – SIRT5 desuccinylase inhibitors, primary screen, biochemical, fluorescence imaging, single point, set 5 | Purified SirT5, succinyl-peptide AMC, trypsin-coupled fluorescence | inhibition, % at 15 µM | 330,000 compounds, 1.1% hits | NAD-dependent protein deacylase sirtuin-5, mitochondrial (Homo sapiens), Q9NXA8; in the data active = inhibition above about 15%; inconclusive = no clear call, values can overlap the other calls
Target sequence (Q9NXA8 whole entry, looked up): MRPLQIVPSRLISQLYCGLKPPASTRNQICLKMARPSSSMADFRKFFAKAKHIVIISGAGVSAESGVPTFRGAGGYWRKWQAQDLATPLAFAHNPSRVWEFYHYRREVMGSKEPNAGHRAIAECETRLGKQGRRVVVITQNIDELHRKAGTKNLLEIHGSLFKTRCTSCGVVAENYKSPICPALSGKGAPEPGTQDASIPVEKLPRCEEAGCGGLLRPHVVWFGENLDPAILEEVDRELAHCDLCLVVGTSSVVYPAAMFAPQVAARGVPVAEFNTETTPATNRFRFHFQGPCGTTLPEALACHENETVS
FN deposition inh – inhibitors of fibronectin matrix deposition, primary screen, AH1F cells, Alexa488-fibronectin fluorescence, plate reader | AH1F fibroblasts, overnight | inhibition, % at 12.6 µM | 350,000 compounds, 0.086% hits;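 active = mean inhibition across replicates of 30% or more, regardless of how many single replicates reach that level; inconclusive = mean under 30% yet at least half of replicates reach 30%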
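Measured by – fluorescence 485/525 nm · System – AH1F fibroblast monolayer, labelled fibronectin deposition · Amount – 10000 cells per well · Buffer or medium – serum-reduced DMEM (2% serum) · Doses – single dose, pinned · Also added – fluorescent fibronectin at 24 nM final · Schedule – 1 h cell attachment, overnight exposure to compound and label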
ARNT-TACC3 inh – disruptors of ARNT/TACC3 protein interaction, primary screen, biochemical, AlphaScreen, single concentration; 390,000 compounds, 0.66% hits; AlphaScreen His-ARNT PAS-B/GST-TACC3 binding, luminescence; TACC3 fragment carries E629A point mutation; inhibition, % at 9.99 µM; Transforming acidic coiled-coil-containing protein 3 (Homo sapiens), Q9Y6A5; AID 623870, 2012;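 active = mean inhibition of replicates at least 50% and at least half of replicates each reaching 50%; inconclusive = half or more replicates reach 50% but mean below 50%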
DENV2 CPE rescue – inhibitors of DENV2 cytopathic effect, primary screen, cell-based, plate reader, single concentration; DENV2-infected cells, cytopathic effect rescue; CPE inhibition, % at 9.99 µM; 350,000 compounds, 1.7% hits; in the data active = CPE inhibition above about 20%, passing the limit was not always enough; inconclusive = no clear call, values can overlap the other calls; tested in BHK-21 cells
FGF22 binding – binders of human FGF22 protein, primary screen, FGF22 synaptogenesis inhibitor project, biophysical, thermal shift, single point. recombinant FGF22 thermal shift, SYPRO orange fluorescence; percent of sucrose octasulfate shift, DMSO zero. 340,000 compounds, 1.5% hits. activity (Tm shift, normalised), % at 9.99 µM. Fibroblast growth factor 22 (Homo sapiens), Q9HCT0;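 active = mean Tm shift, scaled 0 neutral to 100 positive control, at about 1.3% or above, every replicate too, limit read from the data; inconclusive = no clear call, values can overlap the other calls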
Target sequence (Q9HCT0 whole entry, looked up): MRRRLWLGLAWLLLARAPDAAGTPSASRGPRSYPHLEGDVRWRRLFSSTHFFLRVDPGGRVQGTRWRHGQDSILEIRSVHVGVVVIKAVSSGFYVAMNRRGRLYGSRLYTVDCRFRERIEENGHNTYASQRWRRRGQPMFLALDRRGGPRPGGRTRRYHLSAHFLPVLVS
XiGFP reactiv – activators of inactive X chromosome reactivation, primary screen, imaging, XiGFP fibroblasts, GFP high-content imaging, set 2; XiGFP mouse fibroblasts, % GFP-positive cells imaging, 3 d; cells co-treated with 5-aza-dC sensitizer; scaled so ellipticine positive control = 100%; activation, % at 7.58 µM; 360,000 compounds, 0.055% hits; AID 743238, 2013;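 active = mean normalized replicate activation at least 10% and every replicate at or above 10%; inconclusive = only one of the two criteria met; inactive = mean below 10% and not all replicates reach 10%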
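assay system = SV40-immortalized XiGFP fibroblast cells, line 68-5-11 | buffer or medium = DMEM plus 5-aza-dC sensitizer | doses = single-point pinned compound dosing | times = 3-day compound exposure, then 15 min fixation at room temperature | benchmarks = positive control ellipticine, 6 µM final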
Large screens that a line does not name were inactive; ! = not active in a repeat.

O=C1C=C(O)c2c(O)cc(O)c(O)c2C1=O	none (no result: SIRT5 inh, FN deposition inh, XiGFP reactiv)
CC(=NNC(=S)N1CCN(c2ccccn2)CC1)c1nccs1	ARNT-TACC3 inh 66 (no result: SIRT5 inh, FN deposition inh, DENV2 CPE rescue, FGF22 binding, XiGFP reactiv)
O=C(CCN1CCCCC1)N[C@H]1CC[C@@H](CCNS(=O)(=O)c2ccc(F)cc2)O[C@H]1CO	DENV2 CPE rescue 25 (no result: FN deposition inh)
C[C@@H]1CN(C)C(=O)c2cccc(NS(C)(=O)=O)c2O[C@H]1CN(C)S(C)(=O)=O	none (no result: SIRT5 inh, ARNT-TACC3 inh, DENV2 CPE rescue, FGF22 binding)
CCOc1cc2c(cc1OC)C(c1cccc([N+](=O)[O-])c1)NCC2 (centres undefined)	FGF22 binding 43
Nc1ccc2ccccc2c1C(=O)c1ccccc1	DENV2 CPE rescue 57 (no result: SIRT5 inh, FN deposition inh, FGF22 binding)
C[C@H](CO)N1C[C@H](C)[C@H](CN(C)Cc2ccccc2)OCc2cn(nn2)CCCC1=O	none (no result: SIRT5 inh, ARNT-TACC3 inh, DENV2 CPE rescue, FGF22 binding)
C[C@@H]1CN([C@@H](C)CO)S(=O)(=O)c2ccc(-c3cccc(F)c3)cc2O[C@H]1CN(C)C(=O)Nc1cc(F)ccc1F	none (no result: FN deposition inh)
COc1ccc(NC(=O)N[C@@H](CCSC)C(=O)O)cc1OC	SIRT5 inh 19.1
CCCNC(=O)C1(C)CCCN(Cc2cccc(Oc3ccccc3)c2)C1 (centres undefined)	SIRT5 inh 20 (no result: ARNT-TACC3 inh)
CCCCOC(=O)CCN1C(=O)/C(=C2\SC(=S)N(CCC(=O)OCCCC)C2=O)SC1=S	DENV2 CPE rescue 75 (no result: SIRT5 inh)
O=c1[nH]c(=S)[nH]c2c1C(c1ccc(Cl)c(Cl)c1)OC(CCc1ccccc1)C2 (centres undefined)	none (no result: ARNT-TACC3 inh)
C[C@@H]1CN([C@H](C)CO)C(=O)c2cc(N(C)C)ccc2O[C@H]1CN(C)S(=O)(=O)c1ccccc1	SIRT5 inh 32.5 (no result: FN deposition inh)
C[C@@H]1CN([C@H](C)CO)C(=O)c2cc(NC(=O)Nc3ccccc3)ccc2O[C@@H](C)CCCCO[C@H]1CN(C)C(=O)c1ccccc1	DENV2 CPE rescue inconclusive
CC(C)OC(=O)c1cccc(C(=O)O)n1	SIRT5 inh 19 (no result: ARNT-TACC3 inh, DENV2 CPE rescue, FGF22 binding, XiGFP reactiv)
C[C@@H]1CN([C@@H](C)CO)C(=O)Cc2cc(NC(=O)Cc3ccccc3)ccc2O[C@H]1CN(C)C(=O)Nc1cccc2ccccc12	DENV2 CPE rescue 43 (no result: FN deposition inh)
Cc1cccc(NC(=O)CSc2nnc(-c3n[nH]c4ccccc34)o2)c1	SIRT5 inh 15.5
COc1ccc(C(=O)NC(=S)N2CCCc3ccccc32)cc1OC	SIRT5 inh 112 (no result: FN deposition inh)
Cc1ccccc1S(=O)(=O)N1CC[C@@H]2[C@H](CO)Nc3ccc(-c4cccc(C#N)c4)cc3[C@@H]21	DENV2 CPE rescue 96 (no result: SIRT5 inh)
CCCC#Cc1ccc([C@@H]2[C@@H](CO)N3CCCCN(Cc4cncnc4)C[C@@H]23)cc1	DENV2 CPE rescue 26.0 (no result: FN deposition inh)
CO[C@@H]1CN(C)C(=O)c2cc(NS(=O)(=O)c3cccc(F)c3)ccc2OC[C@@H](C)N(C(=O)Cc2cccnc2)C[C@H]1C	none
C[C@@H]1CCCCO[C@@H](CN(C)C(=O)Cc2ccccc2)[C@H](C)CN([C@@H](C)CO)C(=O)c2cc(NC(=O)c3ccccc3)ccc2O1	none
CCCOc1ccc(CNC(=S)Nc2ccccc2)cc1Cl	FGF22 binding 40
C[C@@H]1CN([C@H](C)CO)C(=O)c2cccc(NS(=O)(=O)c3cccs3)c2O[C@H]1CN(C)Cc1ccccc1	SIRT5 inh 25.7!
CN1C(=O)c2cc(NS(=O)(=O)c3ccc(Cl)cc3)ccc2OC[C@@H]2O[C@H](CC(=O)N3CCc4ccccc4C3)CC[C@H]21	DENV2 CPE rescue 39.9 (no result: FGF22 binding)
NC1=NC(=O)/C(=C/c2cc(Br)c(O)c(Br)c2)S1	FGF22 binding 2.0
CCCCN(C)Cc1c(C)[nH]c2ccccc2c1=O	FGF22 binding 43
CCOc1cc(C(=O)Nc2cccc(C(C)=O)c2)ccc1OCC(=O)N1CCCCC1	FGF22 binding 44
CCCN1C[C@H](C)[C@@H](OC)CN(C)C(=O)c2ccc(NC(=O)Nc3c(C)noc3C)cc2OC[C@H]1C	DENV2 CPE rescue 21
Cc1ccc(NC(=O)C2CCCN(S(=O)(=O)c3cccnc3)C2)c(C)c1 (centres undefined)	FGF22 binding 44
C[C@H](CO)N1C[C@H](C)[C@@H](CN(C)S(=O)(=O)c2ccsc2)OCc2ccccc2-c2c(n(C)c3ccccc23)C1=O	none
Cc1cccc(NC(=S)NC(=O)c2ccc(-c3ccccc3)cc2)n1	none (no result: ARNT-TACC3 inh)
CN1CCN(C(=O)C2=C[C@@H](c3ccc(C(F)(F)F)cc3)C[C@@H](OCc3ccc(CO)cc3)O2)CC1	DENV2 CPE rescue 77.8!
C[C@H]1C=C(C(=O)N2CCN(Cc3ccc4c(c3)OCO4)CC2)O[C@@H](OCc2ccc(CO)cc2)C1	DENV2 CPE rescue 23.6!
O=C(C1CC1)N1C[C@H]2[C@@H](c3ccccc31)[C@H](CO)N2C(=O)c1ccccc1	none
COc1ccc(NC(=O)Nc2ccc3c(c2)CC(=O)N([C@H](C)CO)C[C@@H](C)[C@H](CN(C)S(=O)(=O)c2cn(C)cn2)O3)cc1	DENV2 CPE rescue 75 (no result: FN deposition inh)
Cc1ccsc1/C=C1/NC(=O)N(Cc2ccc(F)cc2)C1=O	FGF22 binding 43.2 (no result: ARNT-TACC3 inh)
CO[C@H]1CN(C)C(=O)c2ccc(NS(C)(=O)=O)cc2OC[C@@H](C)N(C(=O)NC(C)C)C[C@@H]1C	none
CCCCCCN1CCN(C2CN(Cc3ccc(C)cc3)S(=O)(=O)C2)CC1 (centres undefined)	none (no result: FN deposition inh, ARNT-TACC3 inh)
COc1ccc(Nc2oc(COc3ccccc3OC)nc2C#N)cc1	SIRT5 inh 28
CN(CC(=O)Nc1ccc(S(N)(=O)=O)cc1)Cc1ccccc1F	SIRT5 inh 21
O=C(Nc1cc(Cl)ccc1-n1cncn1)c1ccc(Br)o1	FGF22 binding 13
COc1ccc(CN(C)C[C@H]2OCCCC[C@H](C)Oc3ccc(NS(C)(=O)=O)cc3C(=O)N([C@H](C)CO)C[C@H]2C)cc1	none (no result: SIRT5 inh, FN deposition inh, ARNT-TACC3 inh, DENV2 CPE rescue, FGF22 binding)
O=C(COC(=O)c1ccccc1Cl)NC(=O)NCc1ccccc1	none
C[C@H]1CN([C@@H](C)CO)S(=O)(=O)c2ccc(C#CC(C)(C)O)cc2O[C@@H]1CN(C)Cc1ccc(-c2ccccc2)cc1	SIRT5 inh 20
Cc1cc(S(=O)(=O)Nc2ccc(C(=O)NCC3(N(C)C)CCCCC3)cc2)ccc1F	none
COc1ccc(C(=O)N/N=C/c2cccnc2)cc1	none
O=C(Nc1ccc(F)cc1)N[C@H]1CC[C@H](CC(=O)N2CCOCC2)O[C@@H]1CO	none
